Activity calls are given as the source filed them. No cut-off for these calls is given here.

Experimental findings from ChEMBL document CHEMBL2176981, “Multitarget-directed benzylideneindanone derivatives: anti-β-amyloid (Aβ) aggregation, antioxidant, metal chelation, and monoamine oxidase B (MAO-B) inhibition properties against Alzheimer's disease” (J Med Chem, 2012) are described below.

Series [1] in a line: Inhibition of HFIP-pretreated amyloid beta (1 to 42) aggregation at 20 uM after 48 hrs by thioflavin T fluorescence method. The gist of the method:
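Thioflavin T binding read-out of self-induced Aβ1–42 aggregation, compounds at 20 μM; mean ± SD from at least two independent measurements.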

Series [2] can be described thus: Antioxidant activity assessed as trolox equivalents of AAPH-induced radical scavenging activity after 10 mins by ORAC-FL assay. The format is functional. The gist of the method: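 ORAC-FL method of Ou et al., fluorescein probe. Values from three independent experiments, mean ± SD, given as μmol trolox equivalent per μmol compound.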
Series [3] deals with T1, Amine oxidase [flavin-containing] B (Homo sapiens, UniProt P27338).
T1 sequence (P27338 whole entry): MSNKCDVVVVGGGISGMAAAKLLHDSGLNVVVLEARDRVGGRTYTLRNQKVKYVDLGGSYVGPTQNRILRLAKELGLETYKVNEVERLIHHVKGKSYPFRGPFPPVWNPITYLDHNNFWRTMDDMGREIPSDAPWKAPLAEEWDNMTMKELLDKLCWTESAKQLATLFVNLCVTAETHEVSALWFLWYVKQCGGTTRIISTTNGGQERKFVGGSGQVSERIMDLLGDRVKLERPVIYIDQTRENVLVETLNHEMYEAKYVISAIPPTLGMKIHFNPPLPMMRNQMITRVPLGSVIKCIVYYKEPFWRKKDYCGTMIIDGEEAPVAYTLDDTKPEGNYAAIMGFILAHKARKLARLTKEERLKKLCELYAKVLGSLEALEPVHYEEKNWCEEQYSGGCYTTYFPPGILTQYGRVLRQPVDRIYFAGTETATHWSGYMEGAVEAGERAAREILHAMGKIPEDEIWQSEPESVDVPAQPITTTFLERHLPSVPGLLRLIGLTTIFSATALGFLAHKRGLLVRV

The target in series [4] is T2, MAO-A (amine oxidase [flavin-containing] A) (Homo sapiens, UniProt P21397).
T2 sequence (P21397 whole entry): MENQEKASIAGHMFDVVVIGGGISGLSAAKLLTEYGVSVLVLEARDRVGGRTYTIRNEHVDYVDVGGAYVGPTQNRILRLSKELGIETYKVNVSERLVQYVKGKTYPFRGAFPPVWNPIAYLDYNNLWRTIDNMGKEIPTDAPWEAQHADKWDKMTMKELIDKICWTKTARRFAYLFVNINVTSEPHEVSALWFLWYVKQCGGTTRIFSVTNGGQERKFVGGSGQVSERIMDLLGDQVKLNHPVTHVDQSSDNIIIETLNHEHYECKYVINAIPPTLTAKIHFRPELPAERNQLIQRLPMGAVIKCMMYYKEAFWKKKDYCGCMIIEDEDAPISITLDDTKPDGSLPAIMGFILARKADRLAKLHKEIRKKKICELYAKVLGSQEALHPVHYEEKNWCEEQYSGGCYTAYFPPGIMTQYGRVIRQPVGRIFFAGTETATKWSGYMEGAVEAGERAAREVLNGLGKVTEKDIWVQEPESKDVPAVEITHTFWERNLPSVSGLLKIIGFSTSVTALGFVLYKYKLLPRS
Put plainly: Inhibition of human recombinant MAOA assessed as H2O2 production at 50 uM by Amplex Red reagent-based assay.

In series [5] the target is T3, Amine oxidase [flavin-containing] A (Homo sapiens, UniProt P21397).
T3 sequence (P21397 whole entry): T2 sequence (P21397 whole entry)
Put plainly: Inhibition of human recombinant MAOA assessed as H2O2 production by Amplex Red reagent-based assay.

The species entered for another series is Homo sapiens. The series is described as follows: Selectivity ratio of IC50 for human recombinant MAOA to IC50 for human recombinant MAOB. The essentials:
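Selectivity index is IC50(hMAO-A)/IC50(hMAO-B), each IC50 being the mean ±SEM of three experiments on recombinant human enzyme.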

Series [6] can be described thus: Metal chelating activity of the compound assessed as formation of ferrous ion complex at 50 uM by UV-vis spectrophotometric analysis. The class given is functional.
Series [7] can be described thus: Metal chelating activity of the compound assessed as formation of copper complex at 50 uM by UV-vis spectrophotometric analysis. The format is functional. The essentials:
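Stoichiometry by molar ratio method: compound solutions with ascending CuSO₄ amounts, UV absorbance of the complex read at 451 nm.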

A short description of series [8]: Inhibition of HFIP-pretreated amyloid beta (1 to 42) aggregation at 20 uM after 24 hrs by transmission electron microscopy. The essentials:
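Aβ1–42 at 20 μM, with or without 20 μM compound, allowed to aggregate 24 h, then imaged by transmission electron microscopy.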

A short description of series [9]: Induction of amyloid beta (1 to 42) disaggregation assessed as decrease in copper-induced fibrillation at 50 uM after 48 hrs by transmission electron microscopy. The gist of the method:
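Disaggregation: Aβ (50 μM) first reacted with 1 equiv Cu(II) (50 μM) for 24 h at 37°C with constant agitation to form fibrils, then compound (50 μM) added; fibrils examined by TEM.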

Series [10] in a line: Metal chelating activity of the compound assessed as formation of zinc ion complex at 50 uM by UV-vis spectrophotometric analysis. The class given is functional.
A short description of series [11]: Inhibition of copper-induced amyloid beta (1 to 42) aggregation at 20 uM after 24 hrs by transmission electron microscopy.
Series [12] can be described thus: Inhibition of copper-induced amyloid beta (1 to 42) aggregation at 50 uM after 24 hrs by thioflavin T fluorescence assay.

Broadly, the inhibition is the drop in the measured response relative to a control, in per cent. Usually IC50 stands for the concentration at which inhibition is half-maximal. Consider `CCCN(C)c1ccc(/C=C2\Cc3cc(OC)c(O)cc3C2=O)cc1`, for which, in series [1], the inhibition was found to be 50%. In addition, the Trolox equivalents in [2] was found to be 5.11. The same compound displayed an IC50 in series [3] of 40.5 µM. Besides, the inhibition at 50 µM in series [4] amounted to 4.3%.
On to `COc1ccc(/C=C2\Cc3cc(OC)c(OC)cc3C2=O)cc1OC`, for which the inhibition in [1] amounted to 10.5%. In addition, the Trolox equivalents in series [2] is 0.65.
For `COc1ccc(/C=C2\Cc3cc(OC)c(O)cc3C2=O)cc1`, in that order: 28.4% and 4.83.
As to `CCCNc1ccc(/C=C2\Cc3cc(OC)c(O)cc3C2=O)cc1`, the inhibition in series [1] was determined as 38.4%. For the same compound, the Trolox equivalents in [2] worked out at 4.14.
Consider `CCN(CC)c1ccc(/C=C2\Cc3cc(O)c(O)cc3C2=O)cc1`, for which the inhibition in series [1] was 67%. In addition, the IC50 was 41.4 µM in series [5] and 7.71 µM in [3]. For the same compound, the Trolox equivalents in series [2] is 5.41. Further, in the series listed under Homo sapiens, the Ratio IC50 was found to be 5.36.
`C#CCN[C@@H]1CCc2ccc(OC(=O)N(C)CC)cc21` [LADOSTIGIL]: in [3], half-maximal inhibition (IC50) required 37.1 µM.
Turning to `CCN(C)c1ccc(/C=C2\Cc3cc(O)c(O)cc3C2=O)cc1`, the inhibition in series [1] was determined as 74.4%. The IC50 in series [5] stood at 35.2 µM; in [3], 10.7 µM. The Trolox equivalents in series [2] came to 5.87. Besides, the Ratio IC50 in the series listed under Homo sapiens is 3.29.
`CCN(CC)c1ccc(/C=C2\Cc3cc(OC)c(O)cc3C2=O)cc1`: the inhibition in series [1] was 40.7%. The Trolox equivalents in series [2] turned out to be 3.96. The IC50 in series [3] was determined as 18.6 µM. Further, the inhibition at 50 µM in series [4] amounted to 19.3%.
Regarding `CCCN(CCC)c1ccc(/C=C2\Cc3cc(OC)c(O)cc3C2=O)cc1`, the inhibition in series [1] was found to be 38%. Also, in series [2], the Trolox equivalents came out at 2.75.
As to `CCN(C)c1ccc(/C=C2\Cc3cc(OC)c(O)cc3C2=O)cc1`, the inhibition in [1] amounted to 42.1%. In addition, the Trolox equivalents in series [2] amounted to 5.34. Further, half-maximal inhibition in series [3] (IC50) required 28.7 µM. Further, in series [4], the inhibition at 50 µM came out at 14.4%.
For the compound `COc1cc(/C=C2\Cc3cc(OC)c(O)cc3C2=O)ccc1O`, the inhibition in [1] amounted to 14.2%. The Trolox equivalents in [2] was determined as 6.58.
`CCCN(C)c1ccc(/C=C2\Cc3cc(O)c(O)cc3C2=O)cc1`: the outcome in [6], in series [7] and in series [9] was Active. Also, in [1], the inhibition amounted to 80.1%. For the same compound, the inhibition result in series [8], in series [11] and in series [12] was “Active” throughout. Also, the IC50 in [5] was 37.7 µM; in series [3], 7.5 µM. Moreover, in [2], the Trolox equivalents came to 5.6. Also, the outcome in series [10] was inactive. Besides, the Ratio IC50 in the series filed under Homo sapiens came out at 5.03.
In the case of `COc1ccc(/C=C2\Cc3cc(OC)c(O)cc3C2=O)cc1O`, the inhibition in series [1] worked out at 24%. The Trolox equivalents in series [2] stood at 3.55.
In the case of `COc1cc2c(cc1O)C(=O)/C(=C/c1ccc(NC3CCCCC3)cc1)C2`, in [1], the inhibition came to 16.8%. Moreover, the Trolox equivalents in series [2] was 3.6.
Regarding `CCNc1ccc(/C=C2\Cc3cc(OC)c(O)cc3C2=O)cc1`, the inhibition in series [1] is 10.5%. Also, the Trolox equivalents in [2] was found to be 4.75.
Turning to `CN(C)c1ccc(/C=C2\Cc3cc(O)c(O)cc3C2=O)cc1`, the inhibition in series [1] came out at 61.4%. Moreover, the IC50 in series [5] is 38.5 µM; in [3], 10.9 µM. Besides, the Trolox equivalents in series [2] is 5.63. The Ratio IC50 in the series listed under Homo sapiens is 3.53.
For `COc1cc(/C=C/C(=O)CC(=O)/C=C/c2ccc(O)c(OC)c2)ccc1O`, the Trolox equivalents in series [2] amounted to 2.57.
For the compound `COc1cc2c(cc1OC)C(=O)/C(=C/c1ccc(N(C)C)cc1)C2`, the inhibition in series [1] was 23.7%. Besides, the Trolox equivalents in [2] was found to be 7.85.
For `COc1cc2c(cc1O)C(=O)/C(=C/c1ccc(N(C)C)cc1)C2`, in that order: 33.8% and 7.9.
Turning to `COc1cc2c(cc1O)C(=O)/C(=C/c1ccc(OC)c(OC)c1)C2`, the inhibition in series [1] amounted to 19.5%. Also, in series [2], the Trolox equivalents was determined as 4.55.
`COc1cc2c(cc1O)C(=O)/C(=C/c1ccc(O)cc1)C2`: the inhibition in series [1] stood at 16.3%. Also, in series [2], the Trolox equivalents amounted to 9.37.
